Experimental findings from ChEMBL document CHEMBL4052588, “Design of a Biased Potent Small Molecule Inhibitor of the Bromodomain and PHD Finger-Containing (BRPF) Proteins Suitable for Cellular and in Vivo Studies” (J Med Chem, 2017) are described below.

As a reminder, the IC50 is the point on the concentration scale where inhibition reaches its midpoint. Usually GI50 stands for the concentration giving 50% growth inhibition. What is called solubility is the dissolved amount per volume that the medium holds. Lower therefore signals little dissolved substance. Usually Kd stands for the free concentration of one partner at which half of the binding sites on the other are occupied at equilibrium, for simple one-to-one binding. Read a high Kd as lower affinity. The term bioavailability denotes the share of a dose that reaches the circulation, judged against a reference dose that is usually intravenous.

Converted amounts (≈) assume the structure as drawn.

Series [1] addresses SWI/SNF-related matrix-associated actin-dependent regulator of chromatin subfamily A member 2 (Homo sapiens, UniProt P51531). Put plainly: Inhibition of human SMARCA2A expressed in Escherichia coli BL21 after 1 hr by BROMOscan assay.
Series [2] concerns the target CREB-binding protein (Homo sapiens, UniProt Q92793). Put plainly: Inhibition of human CREBBP expressed in Escherichia coli BL21 after 1 hr by BROMOscan assay.
The target in series [3] is Nucleosome-remodeling factor subunit BPTF (Homo sapiens, UniProt Q12830). Kind of series: Inhibition of human His tagged FALZ incubated for 30 mins followed by addition of biotinylated peptide and further incubation for 30 mins measured by AlphaScreen assay. (In Alpha technology, singlet oxygen from a donor bead excites a nearby acceptor bead.)
Series [4] concerns Hs 766. Put plainly: Growth inhibition of human Hs766T cells after 72 hrs. In kind it is functional. Conditions: Hs 766, 72 h.
Series [5] in a line: Elimination half life in CD-1 mouse plasma at 1 mg/kg, iv administered as bolus. In kind it is ADME, organism-based. Conditions: read-out: beta t1/2 (converted). Put shortly:
(§1)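 Female CD-1 mice (n = 3), single dosing: intravenous 1.0 mg/kg, or oral 3.0 mg/kg given as a suspension. Blood levels were followed over time to derive clearance, volume of distribution, elimination half-life, Cmax, Tmax, AUC0−∞, oral bioavailability and fraction absorbed.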

Series [6] can be described thus: Aqueous solubility of compound. In kind it is physicochemical. The following applies: buffer.
Series [7] relates to NCI-H1437. Kind of series: Growth inhibition of human NCI-H1437 cells after 72 hrs. In kind it is functional. Conditions: NCI-H1437, 72 h.
For series [8], the system named is NUGC-4. Kind of series: Growth inhibition of human NUGC4 cells after 72 hrs. It is filed as functional. Conditions: NUGC-4, 72 h.
Series [9] is described as follows: Growth inhibition of human C99 cells after 72 hrs. In kind it is functional. Conditions: C99, 72 h.
For series [10], the system named is THP-1. Kind of series: Growth inhibition of human THP1 cells after 72 hrs. It is filed as functional. The following applies: THP-1, 72 h.
A short description of series [11]: Fraction absorbed in CD-1 mouse at 3 mg/kg, po. In kind it is ADME, organism-based. The following applies: in vivo, read-out: Fabs. Summed up:
as §1

For series [12], the target named is T1, Bromodomain-containing protein 9 (Homo sapiens, UniProt Q9H8M2).
T1 sequence (Q9H8M2 whole entry): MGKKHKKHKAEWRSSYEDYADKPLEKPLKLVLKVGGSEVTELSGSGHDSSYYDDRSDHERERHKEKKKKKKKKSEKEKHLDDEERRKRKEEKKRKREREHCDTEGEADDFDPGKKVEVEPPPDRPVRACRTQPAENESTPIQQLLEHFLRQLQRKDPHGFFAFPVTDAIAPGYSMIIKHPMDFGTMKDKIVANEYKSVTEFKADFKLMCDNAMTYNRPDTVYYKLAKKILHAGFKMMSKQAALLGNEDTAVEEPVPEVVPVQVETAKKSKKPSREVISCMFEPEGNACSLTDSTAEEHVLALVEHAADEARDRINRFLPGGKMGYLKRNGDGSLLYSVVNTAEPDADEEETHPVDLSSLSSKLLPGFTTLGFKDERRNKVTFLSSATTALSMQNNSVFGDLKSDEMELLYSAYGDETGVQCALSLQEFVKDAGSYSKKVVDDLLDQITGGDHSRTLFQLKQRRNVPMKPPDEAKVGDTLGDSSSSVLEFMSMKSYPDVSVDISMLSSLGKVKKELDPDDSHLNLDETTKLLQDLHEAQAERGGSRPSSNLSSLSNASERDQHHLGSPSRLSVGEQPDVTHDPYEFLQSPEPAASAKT
Kind of series: Binding affinity to human BRD9 by isothermal titration calorimetry. For orientation: ITC needs no label: the signal is the heat of the interaction.

A short description of series [13]: Oral bioavailability in CD-1 mouse at 3 mg/kg. In kind it is ADME, organism-based. The following applies: in vivo. Put shortly:
as §1

For series [14], the system named is SW48. Put plainly: Growth inhibition of human SW48 cells after 72 hrs. It is filed as functional. Conditions: SW48, 72 h.
Series [15] relates to KG-1. Put plainly: Growth inhibition of human KG1 cells after 72 hrs. The following applies: KG-1, 72 h. It is filed as functional.
Series [16] can be described thus: Growth inhibition of human OCUM1 cells after 72 hrs. The following applies: OCUM1, 72 h. It is filed as functional.
For series [17], the system named is SW948. Kind of series: Growth inhibition of human SW948 cells after 72 hrs. In kind it is functional. Conditions: SW948, 72 h.
For series [18], the system named is LS180. Kind of series: Growth inhibition of human LS180 cells after 72 hrs. It is filed as functional. Conditions: LS180, 72 h.
Series [19] concerns LoVo. Kind of series: Growth inhibition of human LoVo cells after 72 hrs. In kind it is functional.
Series [20] has as its system RKO. Kind of series: Growth inhibition of human RKO cells after 72 hrs. It is filed as functional.
Series [21] concerns CWR22R. Kind of series: Growth inhibition of human 22Rv1 cells after 72 hrs. Conditions: 22Rv1, 72 h. In kind it is functional.
Series [22] deals with AGS. Put plainly: Growth inhibition of human AGS cells after 72 hrs. In kind it is functional.
The test system of series [23] is NOMO-1. Put plainly: Growth inhibition of human NOMO1 cells after 72 hrs. In kind it is functional. Conditions: NOMO-1, 72 h.
A short description of series [24]: Growth inhibition of human SW403 cells after 72 hrs. In kind it is functional. The following applies: SW-403, 72 h.
Series [25] deals with T2, Bromodomain-containing protein 1 (Homo sapiens, UniProt O95696).
T2 sequence (O95696 whole entry): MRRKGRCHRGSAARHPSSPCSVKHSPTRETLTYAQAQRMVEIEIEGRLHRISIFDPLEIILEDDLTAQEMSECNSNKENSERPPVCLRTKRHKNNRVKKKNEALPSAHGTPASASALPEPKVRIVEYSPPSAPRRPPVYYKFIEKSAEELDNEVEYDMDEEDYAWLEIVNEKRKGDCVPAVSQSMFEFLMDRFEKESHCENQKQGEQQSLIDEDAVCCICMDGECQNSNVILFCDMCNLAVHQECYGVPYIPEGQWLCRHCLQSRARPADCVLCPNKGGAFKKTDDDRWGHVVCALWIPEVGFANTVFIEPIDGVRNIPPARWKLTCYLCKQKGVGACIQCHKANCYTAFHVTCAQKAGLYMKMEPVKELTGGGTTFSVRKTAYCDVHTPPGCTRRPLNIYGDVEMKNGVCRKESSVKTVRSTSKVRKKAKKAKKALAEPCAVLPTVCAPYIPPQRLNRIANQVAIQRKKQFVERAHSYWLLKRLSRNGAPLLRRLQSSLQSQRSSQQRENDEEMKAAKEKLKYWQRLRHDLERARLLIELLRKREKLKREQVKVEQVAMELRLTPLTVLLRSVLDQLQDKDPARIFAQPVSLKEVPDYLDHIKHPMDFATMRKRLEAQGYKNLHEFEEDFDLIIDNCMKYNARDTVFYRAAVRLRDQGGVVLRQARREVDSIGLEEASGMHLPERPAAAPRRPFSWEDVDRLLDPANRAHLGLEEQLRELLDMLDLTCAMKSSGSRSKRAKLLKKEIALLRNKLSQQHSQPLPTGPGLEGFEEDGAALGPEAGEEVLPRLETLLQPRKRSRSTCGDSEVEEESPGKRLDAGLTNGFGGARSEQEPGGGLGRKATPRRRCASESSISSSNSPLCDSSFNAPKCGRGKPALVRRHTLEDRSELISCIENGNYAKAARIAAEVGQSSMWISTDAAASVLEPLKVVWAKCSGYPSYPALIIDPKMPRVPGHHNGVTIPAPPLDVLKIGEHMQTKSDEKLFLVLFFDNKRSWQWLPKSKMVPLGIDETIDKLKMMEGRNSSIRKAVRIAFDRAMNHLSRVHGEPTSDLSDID
Put plainly: Binding affinity to human BRPF2 by isothermal titration calorimetry.

The subject of series [26] is MV4-11. Kind of series: Growth inhibition of human MV4-11 cells after 72 hrs. It is filed as functional. Conditions: MV4-11, 72 h.

SWI/SNF-related matrix-associated actin-dependent regulator of chromatin subfamily A member 2, sequence (P51531 whole entry): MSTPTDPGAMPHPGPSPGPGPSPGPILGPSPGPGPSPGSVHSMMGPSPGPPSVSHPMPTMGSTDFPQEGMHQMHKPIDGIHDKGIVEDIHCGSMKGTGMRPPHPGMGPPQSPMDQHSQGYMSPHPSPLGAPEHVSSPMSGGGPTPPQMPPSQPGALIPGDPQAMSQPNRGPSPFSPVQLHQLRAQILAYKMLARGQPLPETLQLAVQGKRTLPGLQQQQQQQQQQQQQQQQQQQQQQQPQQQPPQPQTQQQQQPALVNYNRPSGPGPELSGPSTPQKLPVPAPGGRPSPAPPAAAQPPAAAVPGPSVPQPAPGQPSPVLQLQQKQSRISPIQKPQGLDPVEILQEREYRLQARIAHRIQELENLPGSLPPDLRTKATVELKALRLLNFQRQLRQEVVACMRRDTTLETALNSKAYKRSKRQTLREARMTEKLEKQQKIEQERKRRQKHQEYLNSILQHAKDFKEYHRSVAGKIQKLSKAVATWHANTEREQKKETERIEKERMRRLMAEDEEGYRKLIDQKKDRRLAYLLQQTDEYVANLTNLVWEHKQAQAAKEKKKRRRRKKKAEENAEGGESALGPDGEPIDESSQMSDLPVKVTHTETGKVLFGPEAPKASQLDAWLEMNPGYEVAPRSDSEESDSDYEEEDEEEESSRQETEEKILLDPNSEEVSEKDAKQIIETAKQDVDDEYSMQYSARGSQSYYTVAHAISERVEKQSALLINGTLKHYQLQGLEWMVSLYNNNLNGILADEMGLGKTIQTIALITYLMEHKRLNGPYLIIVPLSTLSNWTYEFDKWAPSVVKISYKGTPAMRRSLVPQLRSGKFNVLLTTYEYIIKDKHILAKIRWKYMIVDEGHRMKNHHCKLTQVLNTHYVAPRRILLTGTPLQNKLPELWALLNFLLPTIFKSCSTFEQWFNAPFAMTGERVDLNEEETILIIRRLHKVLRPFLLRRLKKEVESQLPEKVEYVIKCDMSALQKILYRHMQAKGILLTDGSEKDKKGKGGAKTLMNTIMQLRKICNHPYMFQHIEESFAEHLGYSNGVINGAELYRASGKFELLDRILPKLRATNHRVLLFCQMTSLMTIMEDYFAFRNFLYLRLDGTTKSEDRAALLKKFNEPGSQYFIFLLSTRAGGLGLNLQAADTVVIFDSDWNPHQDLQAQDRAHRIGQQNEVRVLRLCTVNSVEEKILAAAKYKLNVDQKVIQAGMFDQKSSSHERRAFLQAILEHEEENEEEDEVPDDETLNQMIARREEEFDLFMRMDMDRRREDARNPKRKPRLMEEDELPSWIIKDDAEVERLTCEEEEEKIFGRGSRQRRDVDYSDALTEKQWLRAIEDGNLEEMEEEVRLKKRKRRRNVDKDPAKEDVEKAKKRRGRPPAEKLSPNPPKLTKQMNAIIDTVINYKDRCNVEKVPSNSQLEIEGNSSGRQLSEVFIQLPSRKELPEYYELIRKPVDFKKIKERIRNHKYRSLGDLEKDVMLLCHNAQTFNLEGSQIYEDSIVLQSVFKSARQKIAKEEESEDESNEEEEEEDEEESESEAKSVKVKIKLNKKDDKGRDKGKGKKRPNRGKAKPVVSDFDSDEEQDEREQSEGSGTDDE
CREB-binding protein, sequence (Q92793 whole entry): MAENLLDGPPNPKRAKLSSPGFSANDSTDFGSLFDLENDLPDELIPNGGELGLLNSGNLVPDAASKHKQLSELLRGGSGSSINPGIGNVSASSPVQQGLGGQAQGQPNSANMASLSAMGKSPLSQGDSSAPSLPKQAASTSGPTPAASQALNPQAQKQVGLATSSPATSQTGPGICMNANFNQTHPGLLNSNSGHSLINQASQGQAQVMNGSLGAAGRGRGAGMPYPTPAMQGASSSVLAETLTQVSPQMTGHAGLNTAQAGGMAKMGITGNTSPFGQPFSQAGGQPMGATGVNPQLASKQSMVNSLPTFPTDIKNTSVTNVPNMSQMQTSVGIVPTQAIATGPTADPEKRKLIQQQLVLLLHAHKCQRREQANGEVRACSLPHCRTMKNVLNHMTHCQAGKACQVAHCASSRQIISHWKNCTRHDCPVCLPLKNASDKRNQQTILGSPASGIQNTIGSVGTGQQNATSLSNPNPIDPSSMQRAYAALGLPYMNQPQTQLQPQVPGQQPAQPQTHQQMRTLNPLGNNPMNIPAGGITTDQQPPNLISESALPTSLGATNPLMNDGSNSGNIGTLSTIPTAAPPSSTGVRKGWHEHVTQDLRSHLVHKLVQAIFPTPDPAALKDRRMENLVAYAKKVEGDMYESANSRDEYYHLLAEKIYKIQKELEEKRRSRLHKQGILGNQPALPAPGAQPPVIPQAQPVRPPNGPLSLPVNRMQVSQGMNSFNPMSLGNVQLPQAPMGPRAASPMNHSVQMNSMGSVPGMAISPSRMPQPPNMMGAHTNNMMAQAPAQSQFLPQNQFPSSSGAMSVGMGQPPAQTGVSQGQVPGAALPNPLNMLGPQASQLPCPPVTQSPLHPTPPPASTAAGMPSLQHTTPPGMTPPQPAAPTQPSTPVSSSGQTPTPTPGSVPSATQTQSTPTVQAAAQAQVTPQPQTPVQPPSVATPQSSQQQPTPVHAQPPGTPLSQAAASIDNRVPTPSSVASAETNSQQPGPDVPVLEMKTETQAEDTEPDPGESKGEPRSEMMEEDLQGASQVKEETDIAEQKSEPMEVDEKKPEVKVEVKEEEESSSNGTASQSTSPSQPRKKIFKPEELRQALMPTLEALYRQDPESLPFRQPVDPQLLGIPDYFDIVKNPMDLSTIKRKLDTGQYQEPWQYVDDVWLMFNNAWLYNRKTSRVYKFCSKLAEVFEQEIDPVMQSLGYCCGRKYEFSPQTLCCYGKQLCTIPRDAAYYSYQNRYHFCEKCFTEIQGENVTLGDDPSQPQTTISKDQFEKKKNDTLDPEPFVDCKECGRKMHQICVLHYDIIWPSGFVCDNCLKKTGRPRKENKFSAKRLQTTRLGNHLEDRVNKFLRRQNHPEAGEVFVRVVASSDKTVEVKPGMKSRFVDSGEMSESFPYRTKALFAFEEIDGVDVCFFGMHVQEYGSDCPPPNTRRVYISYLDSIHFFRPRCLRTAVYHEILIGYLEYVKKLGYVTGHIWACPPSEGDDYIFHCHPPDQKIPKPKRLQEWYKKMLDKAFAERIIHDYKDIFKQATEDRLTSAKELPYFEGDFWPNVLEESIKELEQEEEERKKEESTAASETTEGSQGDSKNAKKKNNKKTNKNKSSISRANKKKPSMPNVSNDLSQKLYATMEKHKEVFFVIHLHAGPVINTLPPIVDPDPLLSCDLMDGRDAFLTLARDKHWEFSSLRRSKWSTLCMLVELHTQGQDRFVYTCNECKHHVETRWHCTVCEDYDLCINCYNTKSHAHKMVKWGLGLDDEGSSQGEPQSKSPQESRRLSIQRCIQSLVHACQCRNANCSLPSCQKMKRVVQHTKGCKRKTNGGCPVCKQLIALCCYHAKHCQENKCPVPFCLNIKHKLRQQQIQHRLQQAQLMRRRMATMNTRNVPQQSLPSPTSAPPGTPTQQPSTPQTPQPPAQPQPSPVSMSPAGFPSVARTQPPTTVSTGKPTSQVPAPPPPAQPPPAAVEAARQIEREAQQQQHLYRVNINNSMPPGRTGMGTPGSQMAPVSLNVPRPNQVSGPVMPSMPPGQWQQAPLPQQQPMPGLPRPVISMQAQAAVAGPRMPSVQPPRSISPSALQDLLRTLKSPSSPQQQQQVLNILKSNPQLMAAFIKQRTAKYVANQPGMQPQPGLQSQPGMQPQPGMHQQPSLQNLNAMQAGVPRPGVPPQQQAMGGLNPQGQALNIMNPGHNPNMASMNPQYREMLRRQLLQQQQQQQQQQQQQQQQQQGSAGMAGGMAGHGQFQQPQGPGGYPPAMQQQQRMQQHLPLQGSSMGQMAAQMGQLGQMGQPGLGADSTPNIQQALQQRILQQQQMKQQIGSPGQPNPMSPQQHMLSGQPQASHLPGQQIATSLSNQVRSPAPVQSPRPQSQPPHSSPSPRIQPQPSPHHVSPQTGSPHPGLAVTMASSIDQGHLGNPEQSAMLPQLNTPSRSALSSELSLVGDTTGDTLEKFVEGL

For the compound `CCc1cc2cc(NS(=O)(=O)c3ccc(C#N)cc3)ccc2n(CC)c1=O`, the IC50 in series [1] was 77 µM; in series [2], above 100 µM; in [3] it was above 20 µM.
Regarding `Cc1cc2cc(NS(=O)(=O)c3ccc(C#N)cc3)ccc2n(C)c1=O`, the GI50 in series [4] is 1 to 10 µM; in series [7], 1 to 10 µM; in series [8], 1 to 10 µM; in series [9], 1 to 10 µM; in series [10], 5.7 µM; in series [14] it was 1 to 10 µM. Further, the GI50 in [15] was 7 µM; in [16], 1 to 10 µM; in [17], 1 to 10 µM; in series [18] it was 1 to 10 µM; in [19] it was 1 to 10 µM; in series [20], 1 to 10 µM. In addition, the concentration for 50% growth inhibition (GI50) was 1 to 10 µM in series [21]; 1 to 10 µM in series [22]; 4.6 µM in [23]; 1 to 10 µM in series [24]; 9.9 µM in [26]. In addition, the half-life in series [5] is 2 h. This compound registered a solubility in series [6] of 100 µM (≈ 35.3 µg/mL). The Fa in series [11] is 51%. Besides, the Kd was 1.13 µM in [12] and 0.21 µM in series [25]. In [13], the bioavailability turned out to be 49%.
